{"data": "Measured values of several laboratories", "SLC6A4": "Sodium-dependent serotonin transporter (SLC6A4, Homo sapiens, UniProt P31645)", "rep papain-like protease": "Replicase polyprotein 1ab, papain-like protease (rep, Porcine epidemic diarrhea virus, UniProt P0C6Y4)", "note": "Protocols differ between the studies behind these lines. pEC50, pIC50, pKd, pKi: −log10 of the molar value."}
{"SMILES": "CCOC(=O)[C@@]12C[C@@H]1[C@@H](n1cnc3c(NCCCCCCc4ccccc4)nc(I)nc31)[C@H](O)[C@@H]2O", "target": "SLC6A4", "assay": "ligand displacement, radioligand", "quantity": "pKi", "value": 5.34}
{"SMILES": "O=C(NCc1cc(O)c(O)c(Br)c1)c1ccc(Cl)s1", "target": "rep papain-like protease", "assay": "enzyme activity, inhibitor, FRET", "quantity": "pIC50", "value": 5.56}
{"SMILES": "O=C1CCC(N2Cc3cc(-c4cc5ccccc5cn4)ccc3C2=O)C(=O)N1 (stereo not drawn)", "target": "WEE1/CRBN (Homo sapiens, UniProt P30291+Q96SW2)", "assay": "protein level, degrader", "quantity": "DC50", "value": "0.043 µM"}
{"SMILES": "O=C(NCc1ccc(Br)cc1)c1c[nH]c(-c2n[nH]c3ncccc23)c1", "target": "E3 ubiquitin-protein ligase NEDD4 (Homo sapiens, UniProt P46934)", "assay": "binding, MST", "quantity": "pKd", "value": 7.36}
{"SMILES": "O=C(NCc1cc(O)c(O)c(Br)c1)c1cccc(CCl)c1", "target": "rep papain-like protease", "assay": "enzyme activity, inhibitor, FRET", "quantity": "pIC50", "value": 5.51}
{"SMILES": "N#CC[C@@]12C[C@@H]1[C@@H](n1cnc3c(NCCCCCCc4ccccc4)nc(I)nc31)[C@H](O)[C@@H]2O", "target": "SLC6A4", "assay": "ligand displacement, radioligand", "quantity": "pKi", "value": 5.36}
{"SMILES": "Cc1cc2[nH]cc(C(=O)O)c(=O)n2n1", "target": "Peptidyl-prolyl cis-trans isomerase F, mitochondrial (PPIF, Homo sapiens, UniProt P30405)", "assay": "binding, SPR", "quantity": "pKd", "value": "< 1.70"}
{"SMILES": "CC(C)C[C@H](NC(=O)[C@@H](N)[C@@H](C)O)C(=O)N[C@@H](CCC(N)=O)C(=O)N1CCC[C@H]1C(=O)N1CCC[C@H]1C(=O)N[C@@H](C)C(=O)N[C@@H](CO)C(=O)N[C@@H](CO)C(=O)N[C@@H](CCCNC(=N)N)C(=O)N[C@@H](CCCNC(=N)N)C(=O)N[C@@H](CCCNC(=N)N)C(=O)N[C@@H](Cc1c[nH]cn1)C(=O)N[C@@H](Cc1ccccc1)C(=O)N[C@@H](Cc1c[nH]cn1)C(=O)N[C@@H](Cc1c[nH]cn1)C(=O)N[C@@H](C)C(=O)N[C@@H](CC(C)C)C(=O)N1CCC[C@H]1C(=O)N1CCC[C@H]1C(=O)N[C@@H](C)C(=O)N[C@@H](CCCNC(=N)N)C(=O)O", "target": "C3a anaphylatoxin chemotactic receptor (C3AR1, Homo sapiens, UniProt Q16581)", "assay": "β-arrestin recruitment, agonist", "quantity": "pEC50", "value": 6.19}
{"SMILES": "OC[C@@H]1O[C@@H](OC[C@H]2O[C@@H](OC/C=C/c3ccccc3)[C@H](O)[C@@H](O)[C@@H]2O)[C@H](O)[C@H]1O", "target": "POU domain, class 3, transcription factor 3 (Homo sapiens, UniProt P20264)", "assay": "binding, SPR", "quantity": "pKd", "value": 5.12}
